# From ChEMBL document CHEMBL1123378, “Cardiotonic agents. 1. Synthesis and structure-activity relationships in a new class of 3-, 4-, and 5-pyridyl-2(1H)-quinolone derivatives” (1986)
# pEC50: −log10 of the molar value.
# Key:
# Cavia porcellus [1] = species: Cavia porcellus; experiment: Positive inotropic activity in isolated left guinea pig atria.; format: functional; conditions: read-out: ED50 (the source's name)
# Method in brief: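 Isolated guinea pig left atria were paced electrically with square-wave pulses (2.5 Hz, 5 ms, voltage 50% above threshold) and stretched to 0.5 g resting tension. The bath was Krebs–Henseleit at 32 °C, gassed with 95% O2/5% CO2. An isoprenaline dose–response curve was run first to test each preparation. The ED50 (mol/L, dose giving 50% of maximum effect) was derived by the Ariens–Van Rossum method.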
# Cavia porcellus [2] = species: Cavia porcellus; experiment: Maximum response compared to maximum response to isoprenaline.; format: functional
# Method in brief: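 Electrically paced isolated guinea pig left atria (2.5 Hz, 5 ms pulses, 50% above threshold) were held in Krebs–Henseleit at 32 °C under 95% O2/5% CO2 and 0.5 g resting tension. Intrinsic activity is the compound's maximal inotropic response divided by the isoprenaline maximum, with isoprenaline set to 1. The number of experiments is given per value.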
SMILES,pEC50 (Cavia porcellus [1]),Intrinsic activity (Cavia porcellus [2])
Cl.Nc1cc2ccccc2nc1O,< 4.11,0.2
Cl.Oc1ccc2c(-c3ccncc3)ccc(O)c2n1,4.70,0.24
COc1ccc(-c2ccncc2)c2ccc(O)nc12.Cl,4.46,0.75
Br.Oc1ccc2c(-c3cccnc3)ccc(O)c2n1,5.17,0.62
COc1cccc2c(-c3ccncc3)cc(O)nc12.Cl,4.42,0.45
Cl.Oc1cc(-c2ccncc2)c2cccc(O)c2n1,4.66,0.55
COc1ccc(-c2cccnc2)c2ccc(O)nc12.Cl,5.24,0.79
COc1ccc(N)c2ccc(O)nc12.Cl,3.63,0.23
COc1ccc(-c2cccnc2)c2c1NC(=O)CC2,4.92,0.56
Oc1nc2ccccc2cc1-c1cccnc1,3.52,0.08
COc1ccc(-c2cccnc2)cc1NC(=O)CC(C)=O,5.08,0.51
COc1ccc(-c2ccccn2)c2c1NC(=O)CC2,4.66,0.44
Oc1ccc2c(-c3cccnc3)cccc2n1,5.89,0.83
COc1ccc(-c2ccncc2)c2c1NC(=O)CC2,4.51,0.75
COc1ccc(-c2ccccn2)c2ccc(O)nc12,4.46,0.62
CCO/C=C\C(=O)Nc1cc(-c2cccnc2)ccc1Cl,–,0.28
CCO/C=C\C(=O)Nc1cccc(-c2cccnc2)c1,–,0.42
CCO/C=C\C(=O)Nc1cccc(-c2ccccn2)c1,–,0.33
CCO/C=C\C(=O)Nc1cc(-c2cccnc2)ccc1OC,–,0.54
CC(C)NCC(O)c1ccc(O)c(O)c1 (centres undefined) [ISOPROTERENOL],–,1
Cc1[nH]c(=O)c(C#N)cc1-c1ccncc1 [MILRINONE],4.85,0.67
COc1cc([S+](C)[O-])ccc1-c1nc2cccnc2[nH]1 (centres undefined) [SULMAZOLE],4.92,0.85
